This passage reports IC50, inhibition and half-life results from ChEMBL document CHEMBL3774321, “Systematic diversification of benzylidene heterocycles yields novel inhibitor scaffolds selective for Dyrk1A, Clk1 and CK2” (Eur J Med Chem, 2016).

For series [1], the target named is T1, Dual specificity tyrosine-phosphorylation-regulated kinase 1A (Homo sapiens, UniProt Q13627). As to the kind of experiment: Inhibition of recombinant human N-terminal His6-tagged DYRK1A catalytic domain expressed in Escherichia coli BL21(DE3) cells using KKISGRLSPIMTEQ-NH2 as substrate incubated for 15 mins in presence of [gamma-32P]ATP.
The target in series [2] is Dual specificity tyrosine-phosphorylation-regulated kinase 1B (Homo sapiens, UniProt Q9Y463). As to the kind of experiment: Inhibition of full length recombinant human GST-tagged DYRK1B expressed in insect cells using KKISGRLSPIMTEQ-NH2 as substrate incubated for 15 mins in presence of [gamma-32P]ATP.
The target in series [3] is T2, Dual specificity tyrosine-phosphorylation-regulated kinase 2 (Homo sapiens, UniProt Q92630).
T2 sequence (Q92630 whole entry): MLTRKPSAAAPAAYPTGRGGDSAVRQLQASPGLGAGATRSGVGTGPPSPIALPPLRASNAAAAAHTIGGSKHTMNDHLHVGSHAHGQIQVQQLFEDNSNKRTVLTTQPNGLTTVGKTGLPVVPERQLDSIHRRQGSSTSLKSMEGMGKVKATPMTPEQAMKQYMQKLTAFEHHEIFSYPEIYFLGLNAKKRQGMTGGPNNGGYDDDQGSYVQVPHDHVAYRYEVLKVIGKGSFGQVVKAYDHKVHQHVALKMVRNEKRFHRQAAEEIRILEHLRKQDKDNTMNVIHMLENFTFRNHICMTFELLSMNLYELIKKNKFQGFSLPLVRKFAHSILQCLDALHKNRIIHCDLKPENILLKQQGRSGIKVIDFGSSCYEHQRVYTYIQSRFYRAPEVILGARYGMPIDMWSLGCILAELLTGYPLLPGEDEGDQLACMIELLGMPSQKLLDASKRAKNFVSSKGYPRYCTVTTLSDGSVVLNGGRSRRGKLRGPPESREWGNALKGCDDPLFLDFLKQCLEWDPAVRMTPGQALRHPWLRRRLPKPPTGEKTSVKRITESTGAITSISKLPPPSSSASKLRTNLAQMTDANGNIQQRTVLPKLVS
Kind of series: Inhibition of recombinant human N-terminal GST-tagged DYRK2 expressed in Escherichia coli BL21(DE3) cells using KKISGRLSPIMTEQ-NH2 as substrate incubated for 15 mins in presence of [gamma-32P]ATP. The settings on record: read-out: IC50. The method, boiled down: (§1)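 Purified recombinant kinase with 100 µM ATP. IC50 values are averages of at least two independent determinations.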

In the next series the target is Casein kinase II (Homo sapiens, UniProt P19784+P67870+P68400). Kind of series: Inhibition of CK2 (unknown origin) using RRRDDDSDDD-NH2 as susbtrate incubated for 15 mins in presence of [gamma-32P]ATP. The series is classed as protein-complex assay.
The target of series [4] is Dual specificity protein kinase CLK1 (Homo sapiens, UniProt P49759). As to the kind of experiment: Inhibition of recombinant human GST-tagged CLK1 catalytic domain (129 to 484 residues) expressed in Escherichia coli using GRSRSRSRSRSRSRSR as substrate incubated for 15 mins in presence of [gamma-32P]ATP. The method, boiled down: as §1
Series [5] concerns the target Epidermal growth factor receptor (Homo sapiens, UniProt P00533). Kind of series: Inhibition of EGFR (unknown origin) incubated for 15 mins in presence of [gamma-32P]ATP. The settings on record: read-out: IC50. The method, boiled down:
(§2)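 Purified recombinant kinase assayed with 100 μM ATP. Values averaged from at least two independent determinations.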

Series [6] deals with Protein kinase C beta type (Homo sapiens, UniProt P05771). Kind of series: Inhibition of PKCbeta (unknown origin) incubated for 15 mins in presence of [gamma-32P]ATP. The method, boiled down: as §2
For series [7], the target named is Phosphatidylinositol 4,5-bisphosphate 3-kinase catalytic subunit alpha isoform (Homo sapiens, UniProt P42336). Kind of series: Inhibition of PI3K p110alpha (unknown origin).
Series [8] addresses T3, Phosphatidylinositol 4,5-bisphosphate 3-kinase catalytic subunit gamma isoform (Homo sapiens, UniProt P48736). As to the kind of experiment: Inhibition of PI3K p110gamma (unknown origin) at 1 uM relative to control. The method, boiled down:
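Single-point screen at 1 μM compound. Percent inhibition is the mean of two separate measurements, each run in duplicate.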

The target in series [9] is T3, Phosphatidylinositol 4,5-bisphosphate 3-kinase catalytic subunit gamma isoform. Kind of series: Inhibition of PI3K p110gamma (unknown origin).
The target in series [10] is T1, Dual specificity tyrosine-phosphorylation-regulated kinase 1A. Kind of series: Inhibition of tetracycline-inducible EGFP-DYRK1A (unknown origin) expressed in HEK293 cells coexpressing full length human EGFP-tau protein assessed as reduction in tau-Thr212 phosphorylation incubated overnight by immunoblotting assay.
Series [11] is described as follows: Half life in rat plasma at 1 uM by LC-MS/MS analysis. The series is classed as ADME, cell-free. The method, boiled down:
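Pooled heparinized rat plasma incubated with 1 μM compound at 37 °C, sampled at 0, 5, 15, 30, 60 and 120 min. Reaction stopped with 5 volumes cold acetonitrile containing internal standard. Remaining compound quantified by LC-MS/MS. Half-life given as mean of two experiments.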

In series [12] the target is T4, Phosphatidylinositol 4,5-bisphosphate 3-kinase catalytic subunit delta isoform (Homo sapiens) (UniProt O00329).
T4 sequence (whole entry): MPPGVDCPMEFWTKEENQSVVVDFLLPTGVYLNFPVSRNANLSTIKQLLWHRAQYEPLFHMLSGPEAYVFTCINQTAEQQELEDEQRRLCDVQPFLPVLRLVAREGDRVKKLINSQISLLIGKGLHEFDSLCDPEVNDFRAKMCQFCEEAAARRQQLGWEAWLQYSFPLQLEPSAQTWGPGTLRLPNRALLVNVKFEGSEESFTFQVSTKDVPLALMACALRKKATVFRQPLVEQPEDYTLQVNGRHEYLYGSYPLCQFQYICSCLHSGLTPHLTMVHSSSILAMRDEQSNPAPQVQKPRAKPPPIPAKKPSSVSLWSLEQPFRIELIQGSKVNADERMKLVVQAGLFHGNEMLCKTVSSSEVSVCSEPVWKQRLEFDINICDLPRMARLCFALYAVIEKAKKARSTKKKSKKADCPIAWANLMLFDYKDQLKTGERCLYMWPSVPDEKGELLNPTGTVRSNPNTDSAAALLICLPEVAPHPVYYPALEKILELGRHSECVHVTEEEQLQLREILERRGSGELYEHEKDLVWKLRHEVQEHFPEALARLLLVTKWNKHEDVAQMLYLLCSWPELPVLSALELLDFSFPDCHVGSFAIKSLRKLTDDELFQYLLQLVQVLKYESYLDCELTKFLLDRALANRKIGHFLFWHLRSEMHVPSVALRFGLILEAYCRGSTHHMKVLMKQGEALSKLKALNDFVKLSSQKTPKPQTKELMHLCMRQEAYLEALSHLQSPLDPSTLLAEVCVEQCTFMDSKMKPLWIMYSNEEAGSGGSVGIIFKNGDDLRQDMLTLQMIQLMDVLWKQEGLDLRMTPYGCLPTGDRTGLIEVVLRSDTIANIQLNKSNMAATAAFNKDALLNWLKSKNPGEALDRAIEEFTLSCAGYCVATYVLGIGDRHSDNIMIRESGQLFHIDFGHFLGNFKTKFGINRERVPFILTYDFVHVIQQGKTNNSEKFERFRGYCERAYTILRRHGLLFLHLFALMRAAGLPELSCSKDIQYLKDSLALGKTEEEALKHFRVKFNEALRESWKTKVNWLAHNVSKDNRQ
Kind of series: Inhibition of PI3K p110delta (unknown origin) at 5 uM relative to control.

One may read the IC50 as the point on the concentration scale where inhibition reaches its midpoint. As a reminder, the inhibition is the relative decrease from the control value, in per cent. Lower therefore signals a weak effect. One may read the half-life as the time in which the quantity being followed falls by half. High values mean slow decline, low ones rapid decline.

Sequence of Casein kinase II (P67870 whole entry, the tested form may be a part): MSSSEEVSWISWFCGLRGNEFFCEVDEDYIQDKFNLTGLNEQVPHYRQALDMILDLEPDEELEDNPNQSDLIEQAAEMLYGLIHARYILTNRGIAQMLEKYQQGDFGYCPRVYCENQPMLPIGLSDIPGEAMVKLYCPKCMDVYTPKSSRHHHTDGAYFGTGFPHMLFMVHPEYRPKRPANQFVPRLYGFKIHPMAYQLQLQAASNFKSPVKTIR
Sequence of Casein kinase II (P68400 whole entry, the tested form may be a part): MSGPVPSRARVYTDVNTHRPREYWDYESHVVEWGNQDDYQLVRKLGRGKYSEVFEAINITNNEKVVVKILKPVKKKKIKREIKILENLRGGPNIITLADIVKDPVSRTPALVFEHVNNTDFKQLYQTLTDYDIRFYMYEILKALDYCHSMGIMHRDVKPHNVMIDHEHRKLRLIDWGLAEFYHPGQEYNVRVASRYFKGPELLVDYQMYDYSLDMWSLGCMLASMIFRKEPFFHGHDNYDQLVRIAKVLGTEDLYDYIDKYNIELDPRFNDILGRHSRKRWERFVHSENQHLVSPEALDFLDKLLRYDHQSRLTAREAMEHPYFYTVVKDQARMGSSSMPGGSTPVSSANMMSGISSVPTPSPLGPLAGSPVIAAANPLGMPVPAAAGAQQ
Sequence of Casein kinase II (P19784 whole entry, the tested form may be a part): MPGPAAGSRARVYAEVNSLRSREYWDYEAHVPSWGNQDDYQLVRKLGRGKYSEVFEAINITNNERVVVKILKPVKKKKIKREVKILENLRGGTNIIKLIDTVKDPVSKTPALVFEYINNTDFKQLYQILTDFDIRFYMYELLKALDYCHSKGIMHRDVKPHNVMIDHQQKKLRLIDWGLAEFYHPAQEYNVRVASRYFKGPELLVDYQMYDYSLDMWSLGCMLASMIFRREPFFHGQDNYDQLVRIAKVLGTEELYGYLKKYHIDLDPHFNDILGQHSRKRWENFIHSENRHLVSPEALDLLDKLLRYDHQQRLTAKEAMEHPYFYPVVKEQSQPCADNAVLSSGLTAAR
Sequence of Dual specificity tyrosine-phosphorylation-regulated kinase 1B (Q9Y463 whole entry): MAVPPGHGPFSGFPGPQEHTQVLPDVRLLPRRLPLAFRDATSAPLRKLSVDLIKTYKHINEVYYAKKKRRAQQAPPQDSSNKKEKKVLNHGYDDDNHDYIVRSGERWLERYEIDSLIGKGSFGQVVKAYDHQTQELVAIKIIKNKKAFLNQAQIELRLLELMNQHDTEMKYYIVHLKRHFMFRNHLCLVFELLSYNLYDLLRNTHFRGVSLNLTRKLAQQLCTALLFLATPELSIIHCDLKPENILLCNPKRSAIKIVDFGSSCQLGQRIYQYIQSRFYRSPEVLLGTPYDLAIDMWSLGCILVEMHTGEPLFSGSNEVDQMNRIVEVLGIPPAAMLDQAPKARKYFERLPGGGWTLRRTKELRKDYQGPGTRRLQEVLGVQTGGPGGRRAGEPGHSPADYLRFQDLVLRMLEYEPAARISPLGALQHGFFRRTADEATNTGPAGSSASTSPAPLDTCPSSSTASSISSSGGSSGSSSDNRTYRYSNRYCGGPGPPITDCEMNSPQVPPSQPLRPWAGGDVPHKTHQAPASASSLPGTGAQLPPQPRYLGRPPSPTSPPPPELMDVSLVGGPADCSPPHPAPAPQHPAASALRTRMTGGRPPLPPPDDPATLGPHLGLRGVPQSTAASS
Sequence of Phosphatidylinositol 4,5-bisphosphate 3-kinase catalytic subunit alpha isoform (P42336 whole entry, canonical isoform): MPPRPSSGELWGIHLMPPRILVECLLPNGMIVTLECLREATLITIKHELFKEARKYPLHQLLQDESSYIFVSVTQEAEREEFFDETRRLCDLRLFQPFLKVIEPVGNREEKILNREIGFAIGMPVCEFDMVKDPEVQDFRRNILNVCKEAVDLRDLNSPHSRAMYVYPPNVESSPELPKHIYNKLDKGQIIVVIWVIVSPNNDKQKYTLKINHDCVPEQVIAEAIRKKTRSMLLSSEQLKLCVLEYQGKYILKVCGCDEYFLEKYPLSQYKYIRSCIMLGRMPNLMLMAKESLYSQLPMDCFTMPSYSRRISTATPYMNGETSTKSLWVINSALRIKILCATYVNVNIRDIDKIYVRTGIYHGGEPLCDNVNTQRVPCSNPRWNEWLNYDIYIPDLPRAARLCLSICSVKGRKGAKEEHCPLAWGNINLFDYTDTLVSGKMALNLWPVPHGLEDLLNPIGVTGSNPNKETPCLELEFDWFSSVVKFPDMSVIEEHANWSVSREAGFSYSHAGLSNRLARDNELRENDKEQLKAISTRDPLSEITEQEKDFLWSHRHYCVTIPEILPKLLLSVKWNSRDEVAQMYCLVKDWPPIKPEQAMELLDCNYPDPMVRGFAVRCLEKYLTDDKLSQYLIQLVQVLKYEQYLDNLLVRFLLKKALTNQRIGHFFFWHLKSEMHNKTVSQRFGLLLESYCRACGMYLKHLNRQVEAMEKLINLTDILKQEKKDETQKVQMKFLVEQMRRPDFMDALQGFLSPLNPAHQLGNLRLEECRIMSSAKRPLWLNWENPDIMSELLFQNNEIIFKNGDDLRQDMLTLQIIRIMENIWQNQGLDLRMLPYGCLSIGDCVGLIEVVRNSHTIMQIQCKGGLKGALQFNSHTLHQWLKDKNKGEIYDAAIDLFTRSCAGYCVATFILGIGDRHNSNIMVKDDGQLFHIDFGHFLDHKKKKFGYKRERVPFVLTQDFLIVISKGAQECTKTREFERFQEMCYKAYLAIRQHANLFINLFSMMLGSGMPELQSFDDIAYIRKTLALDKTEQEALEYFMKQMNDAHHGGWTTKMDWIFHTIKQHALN
Sequence of Dual specificity protein kinase CLK1 (P49759 whole entry, the tested form may be a part): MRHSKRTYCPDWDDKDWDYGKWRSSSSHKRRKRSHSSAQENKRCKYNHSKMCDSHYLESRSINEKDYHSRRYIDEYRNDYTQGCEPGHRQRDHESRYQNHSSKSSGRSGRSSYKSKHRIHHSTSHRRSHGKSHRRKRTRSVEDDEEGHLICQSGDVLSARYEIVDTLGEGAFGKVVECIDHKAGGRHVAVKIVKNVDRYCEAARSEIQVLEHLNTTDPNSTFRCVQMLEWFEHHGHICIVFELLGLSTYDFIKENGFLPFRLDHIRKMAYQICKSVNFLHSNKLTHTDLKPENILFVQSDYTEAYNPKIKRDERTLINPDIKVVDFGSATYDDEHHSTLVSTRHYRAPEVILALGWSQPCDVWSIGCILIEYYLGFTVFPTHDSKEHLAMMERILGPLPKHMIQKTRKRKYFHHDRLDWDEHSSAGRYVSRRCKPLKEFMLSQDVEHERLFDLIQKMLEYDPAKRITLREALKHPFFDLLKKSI
Sequence of Epidermal growth factor receptor (P00533 whole entry): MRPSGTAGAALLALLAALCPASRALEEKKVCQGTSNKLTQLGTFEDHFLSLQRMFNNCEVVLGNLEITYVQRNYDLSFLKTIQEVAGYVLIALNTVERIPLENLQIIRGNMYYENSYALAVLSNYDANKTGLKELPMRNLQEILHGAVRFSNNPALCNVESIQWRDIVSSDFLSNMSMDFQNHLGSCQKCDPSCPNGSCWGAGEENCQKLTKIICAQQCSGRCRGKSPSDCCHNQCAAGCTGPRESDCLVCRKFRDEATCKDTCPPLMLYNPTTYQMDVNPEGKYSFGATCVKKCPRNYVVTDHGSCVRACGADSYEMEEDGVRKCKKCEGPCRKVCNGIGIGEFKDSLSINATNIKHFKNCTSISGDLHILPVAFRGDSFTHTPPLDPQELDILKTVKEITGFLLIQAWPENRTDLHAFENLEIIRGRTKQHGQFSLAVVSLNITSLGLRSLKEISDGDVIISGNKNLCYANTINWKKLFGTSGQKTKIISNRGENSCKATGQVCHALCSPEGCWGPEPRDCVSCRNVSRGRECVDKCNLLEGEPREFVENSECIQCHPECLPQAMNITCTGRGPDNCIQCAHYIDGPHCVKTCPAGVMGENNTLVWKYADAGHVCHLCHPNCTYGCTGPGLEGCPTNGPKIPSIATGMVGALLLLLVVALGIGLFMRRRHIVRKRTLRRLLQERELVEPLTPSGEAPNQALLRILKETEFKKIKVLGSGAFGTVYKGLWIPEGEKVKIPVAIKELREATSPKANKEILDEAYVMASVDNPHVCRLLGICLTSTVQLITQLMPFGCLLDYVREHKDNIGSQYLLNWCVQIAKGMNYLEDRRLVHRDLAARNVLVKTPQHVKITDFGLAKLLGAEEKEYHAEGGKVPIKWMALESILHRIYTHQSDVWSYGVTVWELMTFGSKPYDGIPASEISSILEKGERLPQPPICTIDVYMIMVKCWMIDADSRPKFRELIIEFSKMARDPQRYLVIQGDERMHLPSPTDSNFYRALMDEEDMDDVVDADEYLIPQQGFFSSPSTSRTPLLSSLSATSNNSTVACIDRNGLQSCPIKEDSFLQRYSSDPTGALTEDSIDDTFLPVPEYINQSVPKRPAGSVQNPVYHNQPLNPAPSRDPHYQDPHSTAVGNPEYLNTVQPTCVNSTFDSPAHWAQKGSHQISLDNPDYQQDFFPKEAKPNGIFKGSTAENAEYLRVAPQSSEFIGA
Sequence of Protein kinase C beta type (P05771 whole entry, canonical isoform): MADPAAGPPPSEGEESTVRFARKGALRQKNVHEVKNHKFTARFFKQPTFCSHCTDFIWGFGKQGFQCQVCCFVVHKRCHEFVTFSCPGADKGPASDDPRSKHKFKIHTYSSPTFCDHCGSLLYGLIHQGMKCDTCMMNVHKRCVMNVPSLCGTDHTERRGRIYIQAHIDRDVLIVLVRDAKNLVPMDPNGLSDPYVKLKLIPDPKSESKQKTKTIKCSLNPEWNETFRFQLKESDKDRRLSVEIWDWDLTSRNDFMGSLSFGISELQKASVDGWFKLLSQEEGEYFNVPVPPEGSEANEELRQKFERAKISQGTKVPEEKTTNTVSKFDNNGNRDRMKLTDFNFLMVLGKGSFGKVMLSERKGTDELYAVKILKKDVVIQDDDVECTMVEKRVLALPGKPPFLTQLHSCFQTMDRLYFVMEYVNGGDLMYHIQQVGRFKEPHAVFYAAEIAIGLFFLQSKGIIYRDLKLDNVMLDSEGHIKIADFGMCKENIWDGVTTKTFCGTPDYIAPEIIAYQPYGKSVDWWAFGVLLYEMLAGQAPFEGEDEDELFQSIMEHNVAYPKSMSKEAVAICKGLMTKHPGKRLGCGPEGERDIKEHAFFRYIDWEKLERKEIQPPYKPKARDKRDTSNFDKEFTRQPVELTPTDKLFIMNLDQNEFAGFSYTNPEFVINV

`O=C1NC(=S)S/C1=C\c1ccc2ncccc2c1`: the IC50 in [1] is 20 nM; in series [2], 60 nM; in series [3], 60 nM; at Casein kinase II it was 40 nM; in series [4], 200 nM; in series [5], > 10 µM. Further, the IC50 in [6] (read-out: IC50) is > 10 µM; in series [7], 2.6 nM; in series [9] it was 2.3 nM; in series [10], 1400 nM. In series [8], this compound registered an inhibition of 97%.

Regarding `O=C1OCC/C1=C\c1ccc2ncsc2c1`, in series [11], the half-life at 1 µM is 186 min. Besides, the IC50 is 130 nM in [1]; 1050 nM in series [2]; 60 nM in [3]; > 10000 nM on Casein kinase II; > 10000 nM in [4]; > 10 µM in series [5]. Moreover, the figures for the IC50 result in series [6] and in [10] were “Not Active” and 200 nM, respectively. The compound further registered an inhibition in [12] of 77%.

For `O=C1NC(=S)S/C1=C\c1ccc2ncsc2c1`, in series [11], the half-life at 1 µM came to 101 min. Besides, the IC50 in series [1] was 40 nM; in series [2], 70 nM; in [3], 200 nM; on Casein kinase II, 60 nM; in [4], 100 nM; in [5] it was > 10 µM. Moreover, the IC50 in series [6] (read-out: IC50) was determined as 9.2 µM; in series [7], 2.2 nM; in series [9] it was 2.3 nM; in series [10], 2100 nM. The inhibition in [8] turned out to be 97%.

As for `CC1C/C(=C\c2ccc3c(c2)CCO3)C(=O)O1` (centres undefined), the half-life at 1 µM in series [11] was > 120 min. In addition, the 50% inhibitory concentration (IC50) was 170 nM in [1]; 2640 nM in series [2]; 430 nM in [3]; > 10000 nM on Casein kinase II; > 10000 nM in series [4]; > 10 µM in series [5]. Moreover, the IC50 entry in series [6] was “Not Active”; in series [7], 650 nM; in series [10], 2100 nM. In addition, the inhibition in series [12] amounted to 73%.
